In assay [1] the target is Glycogen synthase kinase-3 alpha/beta (Sus scrofa). Briefly: Inhibition of glycogen synthase kinase-3-alpha/beta (GSK-3-alpha/beta) in porcine brain relative to indirubin.
In assay [2] the target is Cyclin-dependent kinase 5/CDK5 activator 1 (Homo sapiens, UniProt Q00535). Put plainly: Inhibitory activity against Cyclin-dependent kinase 5-p35nck5a. It is filed as protein-complex assay. A digest of the protocol:
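Recombinant mammalian CDK5 and p25 (truncated p35 activator), each expressed in E. coli as a GST fusion, purified on glutathione-agarose and mixed in equal amounts. IC50 from dose-response curves.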

Assay [3] addresses Glycogen synthase kinase-3 alpha/beta (Sus scrofa). Briefly: Inhibitory activity against GSK-3-alpha/beta from porcine brain.
Assay [4] addresses Cyclin-dependent kinase 1/cyclin B (Marthasterias glacialis). Briefly: Inhibitory activity against cyclin dependent kinase 1-cyclinB from starfish (Marthasterias glacialis) oocytes.

A word on the IC50: it is the point on the concentration scale where inhibition reaches its midpoint. A lower IC50 goes with greater potency. Usually pIC50 stands for the negative decadic logarithm of the IC50, by convention in mol/L. A low value points to a high IC50.

pIC50: −log10 of the molar value. Bounds are passed on as bounds.

Sequence of Cyclin-dependent kinase 5/CDK5 activator 1 (Q00535 whole entry, the tested form may be a part): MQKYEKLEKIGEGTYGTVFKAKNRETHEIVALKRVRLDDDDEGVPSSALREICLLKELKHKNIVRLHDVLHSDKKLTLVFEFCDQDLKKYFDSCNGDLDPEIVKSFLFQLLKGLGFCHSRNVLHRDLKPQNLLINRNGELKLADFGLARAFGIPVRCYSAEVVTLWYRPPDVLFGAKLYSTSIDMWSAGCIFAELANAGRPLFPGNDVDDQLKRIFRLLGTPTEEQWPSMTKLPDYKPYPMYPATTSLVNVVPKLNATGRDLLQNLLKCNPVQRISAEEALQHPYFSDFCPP
Sequence of Cyclin-dependent kinase 5/CDK5 activator 1 (Q15078 whole entry, further chain, the tested form may be a part): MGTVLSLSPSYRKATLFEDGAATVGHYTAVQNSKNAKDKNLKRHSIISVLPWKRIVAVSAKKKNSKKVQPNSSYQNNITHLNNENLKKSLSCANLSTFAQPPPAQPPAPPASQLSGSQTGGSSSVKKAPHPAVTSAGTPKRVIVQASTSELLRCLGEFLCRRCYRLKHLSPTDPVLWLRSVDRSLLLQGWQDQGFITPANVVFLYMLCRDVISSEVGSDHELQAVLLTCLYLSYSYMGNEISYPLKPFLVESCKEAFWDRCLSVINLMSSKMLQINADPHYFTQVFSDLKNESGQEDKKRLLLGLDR

Take `Cc1ccc2[nH]c(O)c(C3=Nc4ccccc4C3=O)c2c1`: the IC50 in assay [1] was 62 nM.

Consider `CO/N=C1/C(c2c(O)[nH]c3ccccc23)=Nc2ccccc21`, for which the pIC50 in assay [2] was 6.40.

In assay [3], `O=C1C(c2c(O)[nH]c3cc(Br)ccc23)=Nc2cc(Br)ccc21` had a 50% inhibitory concentration (IC50) of 4500 nM. The negative-log IC50 (pIC50) in assay [4] and in assay [2] was less than 4.00 throughout.

For the molecule `O=Nc1c(-c2c(O)[nH]c3cc(Br)c([N+](=O)[O-])cc23)[nH]c2ccccc12`, in assay [2], the pIC50 is 6.82.

In assay [2], `O=C1C(c2c(O)[nH]c3cc(F)ccc23)=Nc2ccccc21` showed a pIC50 of 6.00. This pIC50 is 0.82 log units lower than that of the molecule before.

Turning to `O=Nc1c(-c2c(O)[nH]c3cc(Cl)ccc23)[nH]c2ccccc12`, the IC50 in assay [3] is 20 nM. For the same molecule, the figures for the negative logarithm of the IC50 (pIC50) in assay [4] and in assay [2] were 6.19 and 7.00, respectively.

The molecule `Cn1c(O)c(-c2[nH]c3ccccc3c2N=O)c2ccc(Br)cc21` yielded an IC50 in assay [3] of more than 100000 nM. Further, the pIC50 in assay [4] was 4.04; in assay [2], less than 4.00.

Take `Cc1cc2c(C3=Nc4ccccc4C3=O)c(O)[nH]c2cc1Br`: the IC50 in assay [3] came out at 25 nM. In addition, the pIC50 in assay [4] was 4.52; in assay [2], 4.22.

In the case of `O=C1C(c2c(O)[nH]c3ccc(Br)cc23)=Nc2ccccc21`, the IC50 in assay [1] is 55 nM. This lies in the double-digit nanomolar range.

On to `O=C1C(c2c(O)[nH]c3ccccc23)=Nc2ccc(Br)cc21`, for which the IC50 in assay [1] was determined as 350 nM. Against the preceding molecule, the IC50 is about 6.4-fold higher.

For `O=C1C(c2c(O)[nH]c3ccc([N+](=O)[O-])cc23)=Nc2ccccc21`, in assay [1], the concentration for half-maximal inhibition (IC50) is 42 nM.

As to `CC(=O)O/N=C1/C(c2c(O)[nH]c3cc(Cl)ccc23)=Nc2ccccc21`, the IC50 in assay [3] amounted to 17 nM. Besides, the results for the pIC50 in assay [4] and in assay [2] were 4.52 and 6.70, respectively.

`O=Nc1c(-c2c(O)[nH]c3cc(F)ccc23)[nH]c2ccccc12` showed an IC50 in assay [3] of 130 nM. The negative logarithm of the IC50 (pIC50) in assay [4] was 6.49; in assay [2], 6.82.

Take `O=C1C(c2c(O)[nH]c3cc(I)ccc23)=Nc2ccccc21`: the concentration for half-maximal inhibition (IC50) in assay [3] came to 55 nM. The pIC50 in assay [4] was 5.80; in assay [2] it was 5.28.

`Cn1c(O)c(C2=Nc3ccccc3C2=O)c2ccc(Br)cc21` returned a 50% inhibitory concentration (IC50) in assay [3] of more than 100000 nM. Moreover, the negative logarithm of the IC50 (pIC50) in assay [4] and in assay [2] was less than 4.00 throughout.

In assay [3], `C=Cc1ccc2c(C3=Nc4ccccc4C3=O)c(O)[nH]c2c1` gave an IC50 of 240 nM. In addition, the negative logarithm of the IC50 (pIC50) was 5.38 in assay [4] and 5.62 in assay [2].

Molecule `Cc1cc2c(-c3[nH]c4ccccc4c3N=O)c(O)[nH]c2cc1Br` showed a negative logarithm of the IC50 (pIC50) in assay [2] of 6.89.

Take `O=C1C(c2c(O)[nH]c3cccc(Cl)c23)=Nc2ccccc21`: the IC50 in assay [3] is more than 100000 nM. Further, the negative logarithm of the IC50 (pIC50) in assay [4] and in assay [2] was 5.00 each time.

Turning to `O=C1C(c2c(O)[nH]c3ccc(Br)cc23)=Nc2ccc(Br)cc21`, the IC50 in assay [1] was determined as 250 nM.

For `CC(=O)O/N=C1/C(c2c(O)[nH]c3ccccc23)=Nc2ccccc21`, the pIC50 in assay [2] is 6.15.

For `O=C1C(c2c(O)[nH]c3cc(Br)ccc23)=Nc2ccccc21`, the negative logarithm of the IC50 (pIC50) in assay [2] was 4.28.

`O=Nc1c(-c2c(O)[nH]c3cc(I)ccc23)[nH]c2ccccc12`: in assay [2], the pIC50 was 6.52.

For `CC(=O)O/N=C1/C(c2c(O)[nH]c3cc(F)ccc23)=Nc2ccccc21`, in assay [2], the negative-log IC50 (pIC50) was 6.52.

Turning to `CC(=O)O/N=C1/C(c2c(O)[nH]c3cc(I)ccc23)=Nc2ccccc21`, the IC50 in assay [3] stood at 13 nM. In addition, the pIC50 was 5.66 in assay [4] and 5.89 in assay [2].

In assay [4], `O=Nc1c(-c2c(O)[nH]c3ccccc23)[nH]c2cc(Br)ccc12` had a pIC50 of 5.52.

`CO/N=C1/C(c2c(O)[nH]c3cc(Br)ccc23)=Nc2ccccc21` registered an IC50 in assay [3] of 30 nM. In addition, the pIC50 was 5.43 in assay [4] and 5.66 in assay [2].

For `Cn1c(O)c(-c2[nH]c3ccccc3c2N=O)c2ccccc21`, the pIC50 in assay [4] was 4.14; in assay [2] it was less than 4.00.

As for `O=C1C(c2c(O)[nH]c3ccc(Cl)cc23)=Nc2ccccc21`, in assay [1], the IC50 stood at 50 nM. This counts as double-digit nanomolar.

For `O=C1C(c2c(O)[nH]c3ccc(F)cc23)=Nc2ccccc21`, the half-maximal inhibitory concentration (IC50) in assay [1] was 78 nM. This IC50 is about 1.6-fold higher than that of the molecule before.

As to `O=C1C(c2c(O)[nH]c3cc(Cl)c(Cl)cc23)=Nc2ccccc21`, in assay [3], the half-inhibitory concentration (IC50) stood at 30 nM. Besides, the pIC50 in assay [4] is 4.35; in assay [2] it was 4.22.

`O=C1C(c2c(O)[nH]c3ccccc23)=Nc2cc(Br)ccc21`: the 50% inhibitory concentration (IC50) in assay [3] amounted to 22000 nM. Also, the pIC50 in assay [4] and in assay [2] was less than 4.00 in each case.

In assay [3], `O=C1C(c2c(O)[nH]c3cc(Br)c([N+](=O)[O-])cc23)=Nc2ccccc21` showed a 50% inhibitory concentration (IC50) of 100 nM. Also, the pIC50 in assay [4] and in assay [2] was less than 4.00 each time.

`C=Cc1ccc2c(C3=Nc4ccccc4/C3=N\OC(C)=O)c(O)[nH]c2c1`: the IC50 in assay [3] came out at 65 nM. Moreover, the pIC50 in assay [4] was 5.80; in assay [2], 6.40.

Regarding `O=C1C(c2c(O)[nH]c3cc(Cl)ccc23)=Nc2ccccc21`, the IC50 in assay [3] was 140 nM. Further, the negative-log IC50 (pIC50) in assay [4] and in assay [2] was less than 4.00 each time.

The molecule `C=Cc1ccc2c(-c3[nH]c4ccccc4c3N=O)c(O)[nH]c2c1` gave a half-inhibitory concentration (IC50) in assay [3] of 60 nM. Moreover, the figures for the pIC50 in assay [4] and in assay [2] were 5.92 and 6.38, respectively.

In turn, `CC(=O)O/N=C1/C(=C2/C(=O)Nc3cc(Br)c([N+](=O)[O-])cc32)Nc2ccccc21` returned an IC50 in assay [3] of 6 nM. The pIC50 in assay [4] is 4.96; in assay [2], 4.51.

Turning to `CC(=O)O/N=C1/C(=C2/C(=O)Nc3cc(Br)c(C)cc32)Nc2ccccc21`, the half-inhibitory concentration (IC50) in assay [3] is 7 nM. Besides, the figures for the pIC50 in assay [4] and in assay [2] were 4.51 and 4.52, respectively.

With `Cn1c(O)c(C2=Nc3ccccc3C2=O)c2ccccc21`, the negative-log IC50 (pIC50) in assay [4] and in assay [2] was less than 4.00 each time.

On to `O=Nc1c(-c2c(O)[nH]c3cc(Br)ccc23)[nH]c2cc(Br)ccc12`, for which the IC50 in assay [3] came out at 120 nM. The pIC50 in assay [4] was 4.77; in assay [2], 5.89.

In turn, `CC(=O)O/N=C1/C(=C2/C(=O)Nc3cc(Br)ccc32)Nc2ccccc21` [6-BROMOINDIRUBIN-3'-ACETOXIME] gave an IC50 in assay [3] of 10 nM. Moreover, the pIC50 in assay [4] was 4.20; in assay [2], 5.62.

For the molecule `CC(=O)O/N=C1/C(=C2/C(=O)Nc3cc(Cl)c(Cl)cc32)Nc2ccccc21` [INDIRUBIN 1], the 50% inhibitory concentration (IC50) in assay [3] was found to be 4 nM. Moreover, the results for the pIC50 in assay [4] and in assay [2] were 4.52 and 7.00, respectively.

The values are drawn from ChEMBL document CHEMBL1148469, “Structural basis for the synthesis of indirubins as potent and selective inhibitors of glycogen synthase kinase-3 and cyclin-dependent kinases” (J Med Chem, 2004).
